The values that follow come from ChEMBL document CHEMBL2384907, “Identification of substituted pyrimido[5,4-b]indoles as selective Toll-like receptor 4 ligands” (J Med Chem, 2013).

Holding throughout (format): cell-based
Assay [1] concerns the target Toll-like receptor 4 (Homo sapiens) (UniProt O00206). In words: Activation of TLR4 in human PBMC cells assessed as AUC of IL8 release at 10 uM after 18 hrs by ELISA relative to N-cyclohexyl-2-(4-oxo-3-phenyl-4,5-dihydro-3H-pyrimido[5,4-b]indol-2-ylthio)acetamide. The procedure, abridged:
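Human PBMC from buffy coats, 1 × 10^6/mL in complete RPMI, 18 h at 37 °C, 5% CO2 with compound at 10 μM; IL-8 in supernatant by ELISA, normalized to reference hit set at 100. LPS 10 ng/mL positive control.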
In general terms: In an ELISA, binding on a coated surface is turned into a signal by an enzyme label.

For assay [2], the target named is T1, Toll-like receptor 4 (Mus musculus) (UniProt Q9QUK6).
T1 sequence (whole entry): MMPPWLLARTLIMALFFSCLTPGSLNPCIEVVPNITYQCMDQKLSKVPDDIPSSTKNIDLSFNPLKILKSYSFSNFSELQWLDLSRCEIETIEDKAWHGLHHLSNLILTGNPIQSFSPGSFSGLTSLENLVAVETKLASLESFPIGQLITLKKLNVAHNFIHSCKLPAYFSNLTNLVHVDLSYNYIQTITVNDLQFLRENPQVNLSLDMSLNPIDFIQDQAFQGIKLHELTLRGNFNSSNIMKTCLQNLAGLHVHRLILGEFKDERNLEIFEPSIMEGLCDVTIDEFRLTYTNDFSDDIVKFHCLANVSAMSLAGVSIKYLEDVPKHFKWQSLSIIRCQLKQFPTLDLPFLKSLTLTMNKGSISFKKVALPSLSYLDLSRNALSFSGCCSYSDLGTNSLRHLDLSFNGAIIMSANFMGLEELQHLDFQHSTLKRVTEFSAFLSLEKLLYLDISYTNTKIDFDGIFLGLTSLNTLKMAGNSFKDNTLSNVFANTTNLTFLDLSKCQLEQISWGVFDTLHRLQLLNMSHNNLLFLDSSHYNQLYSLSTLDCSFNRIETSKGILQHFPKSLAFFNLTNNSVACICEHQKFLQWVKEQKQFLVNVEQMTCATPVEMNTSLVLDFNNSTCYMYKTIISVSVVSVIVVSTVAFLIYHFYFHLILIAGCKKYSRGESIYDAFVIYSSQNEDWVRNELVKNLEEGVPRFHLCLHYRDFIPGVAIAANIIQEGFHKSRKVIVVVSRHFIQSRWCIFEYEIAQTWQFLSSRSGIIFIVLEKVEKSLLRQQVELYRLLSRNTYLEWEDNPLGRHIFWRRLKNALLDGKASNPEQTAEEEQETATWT
Description: Activation of mouse TLR4 transfected in HEK293 cells after 18 hrs by SEAP assay relative to N-cyclohexyl-2-(4-oxo-3-phenyl-4,5-dihydro-3H-pyrimido[5,4-b]indol-2-ylthio)acetamide. The method in brief: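 Mouse TLR4 HEK-Blue cells (2.5 × 10^4/well) given titrated doses 312 nM–10 μM for 18 h, 0.5% DMSO vehicle; SEAP at 630 nm. Percent-activity curves, AUC by trapezoid method, normalized to reference hit set at 100. LPS 10 ng/mL control.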

The target in assay [3] is Toll-like receptor 4 (Homo sapiens) (UniProt O00206). Description: Activation of human TLR4 transfected in HEK293 cells after 18 hrs by SEAP assay relative to N-cyclohexyl-2-(4-oxo-3-phenyl-4,5-dihydro-3H-pyrimido[5,4-b]indol-2-ylthio)acetamide. Details: concentration or dose not given beside the values. The procedure, abridged:
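Human TLR4 HEK-Blue cells (2.5 × 10^4/well) given compound at 10 μM for 18 h, 0.5% DMSO vehicle; SEAP in supernatant read at 630 nm, normalized to reference hit set at 100. LPS 10 ng/mL positive control.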

The target of assay [4] is T1, Toll-like receptor 4 (Mus musculus). In words: Activation of TLR4 in C57BL/6 mouse BMDC cells assessed as AUC of IP10 release at 5 uM after 18 hrs by ELISA relative to N-cyclohexyl-2-(4-oxo-3-phenyl-4,5-dihydro-3H-pyrimido[5,4-b]indol-2-ylthio)acetamide.
Assay [5] shares this target. Description: Activation of TLR4 in C57BL/6 mouse BMDC cells assessed as AUC of IL6 release after 18 hrs by ELISA relative to N-cyclohexyl-2-(4-oxo-3-phenyl-4,5-dihydro-3H-pyrimido[5,4-b]indol-2-ylthio)acetamide. The method in brief:
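C57BL/6 bone marrow DC, 10^5 cells/well in RPMI-10% FCS, 18 h at 37 °C with titrated doses 312 nM–10 μM; supernatant IL-6 by ELISA. Each curve converted to percent activity (background subtracted, plate-adjusted), AUC by trapezoid method, normalized to reference hit set at 100 per experiment. LPS 10 ng/mL positive control; 0.5% DMSO vehicle.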

Bounds are passed on as bounds.

Chain of Toll-like receptor 4 (Homo sapiens) (O00206 whole entry): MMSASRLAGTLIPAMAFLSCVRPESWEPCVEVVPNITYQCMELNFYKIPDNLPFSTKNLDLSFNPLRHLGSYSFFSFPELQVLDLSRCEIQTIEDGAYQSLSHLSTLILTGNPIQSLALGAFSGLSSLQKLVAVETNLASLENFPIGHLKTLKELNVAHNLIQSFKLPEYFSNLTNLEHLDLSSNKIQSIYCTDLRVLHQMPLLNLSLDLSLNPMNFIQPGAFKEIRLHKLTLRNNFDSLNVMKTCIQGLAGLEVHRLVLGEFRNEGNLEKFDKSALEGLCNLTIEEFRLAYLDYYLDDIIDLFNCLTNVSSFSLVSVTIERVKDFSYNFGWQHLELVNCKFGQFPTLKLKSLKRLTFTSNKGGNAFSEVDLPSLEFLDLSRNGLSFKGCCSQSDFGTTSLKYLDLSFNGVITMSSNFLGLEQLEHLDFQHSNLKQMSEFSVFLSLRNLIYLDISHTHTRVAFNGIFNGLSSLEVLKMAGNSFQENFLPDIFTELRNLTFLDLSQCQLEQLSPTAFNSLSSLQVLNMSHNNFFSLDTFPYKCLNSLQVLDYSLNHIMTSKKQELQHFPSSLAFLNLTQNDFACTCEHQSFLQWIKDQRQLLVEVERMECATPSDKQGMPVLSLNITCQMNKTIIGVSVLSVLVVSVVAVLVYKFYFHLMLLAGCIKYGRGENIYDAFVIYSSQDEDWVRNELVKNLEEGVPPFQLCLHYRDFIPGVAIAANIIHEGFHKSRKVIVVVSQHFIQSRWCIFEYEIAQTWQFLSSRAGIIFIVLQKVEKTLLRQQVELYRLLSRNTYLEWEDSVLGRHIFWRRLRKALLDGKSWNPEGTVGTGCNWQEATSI

Consider `CN(C(=O)CSc1nc2c3ccccc3n(C)c2c(=O)n1-c1ccccc1)C1CCCCC1`, for which the Activity is 5% in assay [1]; 1% in assay [2]; < 1% in assay [3]; < 1% in assay [4]; < 1% in assay [5].
For the compound `CCC(CC)NC(=O)CSc1nc2c([nH]c3ccccc32)c(=O)n1-c1ccccc1`, the Activity in assay [1] was < 1%; in assay [2], 8%; in assay [3], 11%; in assay [4], 26%; in assay [5], < 10%.
Taken in the same sequence, the figures for `CCCCCCCCCCCCn1c2ccccc2c2nc(SCC(=O)NC3CCCCC3)n(-c3ccccc3)c(=O)c21` were < 1%, 4%, 10%, < 1% and < 1%.
The like results for `CCCCCNC(=O)CSc1nc2c([nH]c3ccccc32)c(=O)n1-c1ccccc1` were, in that order, 25%, 42%, 23%, 40% and 40%.
The like results for `O=C(CSc1nc2c([nH]c3ccccc32)c(=O)n1-c1ccccc1)Nc1ccccc1` were, in that order, 15%, 21%, 31%, 44% and 11%.
For the compound `O=C(CSc1nc2c([nH]c3ccccc32)c(=O)n1-c1ccccc1)Nc1ccc2cn[nH]c2c1`, the Activity is 7% in assay [1]; < 1% in assay [2]; < 1% in assay [3]; < 1% in assay [4]; 3% in assay [5].
With `O=C(CSc1nc2c([nH]c3ccccc32)c(=O)n1-c1ccccc1)NC1CCNCC1`, the Activity in assay [1] was 17%; in assay [2] it was < 1%; in assay [3], < 1%; in assay [4], < 1%; in assay [5], < 1%.
Take `O=C(CSc1nc2c([nH]c3ccccc32)c(=O)n1-c1ccccc1)Nc1cccc(F)c1`: the Activity in assay [1] is 13%; in assay [2], 11%; in assay [3], 39%; in assay [4] it was 45%; in assay [5], 14%.
For `Cc1cccc(NC(=O)CSc2nc3c([nH]c4ccccc43)c(=O)n2-c2ccccc2)c1`, the Activity amounted to 54% in assay [1]; 13% in assay [2]; 116% in assay [3]; 55% in assay [4]; 19% in assay [5].
The like results for `O=C(CSc1nc2c([nH]c3ccccc32)c(=O)n1-c1ccccc1)NC1CCCCCCC1` were, in that order, 73%, 95%, 64%, 98% and 114%.
The like results for `O=C(CSc1nc2c([nH]c3ccccc32)c(=O)n1-c1ccccc1)NC1CCC1` were, in that order, 19%, 18%, 32%, 66% and 35%.
Taken in the same sequence, the figures for `CCCCCn1c2ccccc2c2nc(SCC(=O)NC3CCCCC3)n(-c3ccccc3)c(=O)c21` were 1%, 6%, 11%, < 1% and 5%.
Turning to `CC(C)CNC(=O)CSc1nc2c([nH]c3ccccc32)c(=O)n1-c1ccccc1`, the Activity in assay [1] came to 11%; in assay [2], 24%; in assay [3], 21%; in assay [4], 53%; in assay [5], 44%.
Regarding `CCCCCCCC/C=C\CCCCCCCC(=O)OC[C@H](COP(=O)(O)OCCNC(=O)CSc1nc2c([nH]c3ccccc32)c(=O)n1-c1ccccc1)OC(=O)CCCCCCC/C=C\CCCCCCCC`, the Activity in assay [1], in assay [2], in assay [3], in assay [4] and in assay [5] was < 1% throughout.
Take `O=C(CSc1nc2c([nH]c3ccccc32)c(=O)n1-c1ccc(F)cc1)NC1CCCCC1`: the Activity in assay [1] is 5%; in assay [2] it was 41%; in assay [3] it was 51%; in assay [4], 72%; in assay [5], 48%.
Take `CCC(C)CCNC(=O)CSc1nc2c([nH]c3ccccc32)c(=O)n1-c1ccccc1` (stereo not given): the Activity was 23% in assay [1]; 29% in assay [2]; 17% in assay [3]; 45% in assay [4]; 30% in assay [5].
As to `O=C(CSc1nc2c([nH]c3ccccc32)c(=O)n1-c1ccccc1)Nc1ccc2ccccc2c1`, the Activity in assay [1] was < 1%; in assay [2], 2%; in assay [3], 21%; in assay [4] it was < 1%; in assay [5] it was < 1%.
For `O=C(CSc1nc2c([nH]c3ccccc32)c(=O)n1C1CCCCC1)NC1CCCCC1`, the Activity in assay [1] was 27%; in assay [2], 56%; in assay [3], 40%; in assay [4] it was 61%; in assay [5], 71%.
Taken in the same sequence, the figures for `CC(C)(C)CCNC(=O)CSc1nc2c([nH]c3ccccc32)c(=O)n1-c1ccccc1` were 95%, 126%, 72%, 85% and 99%.
The like results for `O=C(CSc1nc2c([nH]c3ccccc32)c(=O)n1-c1ccccc1)Nc1nccs1` were, in that order, 5%, 2%, 12%, < 1% and 1%.
`COC(=O)CCCn1c2ccccc2c2nc(SCC(=O)NC3CCCCC3)n(-c3ccccc3)c(=O)c21`: the Activity came to 124% in assay [1]; 9% in assay [2]; 19% in assay [3]; 19% in assay [4]; 4% in assay [5].
Consider `O=C(CSc1nc2c([nH]c3ccccc32)c(=O)n1CCc1ccccc1)NC1CCCCC1`, for which the Activity in assay [1] was 5%; in assay [2], 1%; in assay [3] it was 1%; in assay [4] it was < 1%; in assay [5], < 1%.
As to `O=C(CSc1nc2c([nH]c3ccccc32)c(=O)n1-c1ccccc1)Nc1ccc(F)cc1`, the Activity in assay [1] worked out at 107%; in assay [2] it was 81%; in assay [3] it was 108%; in assay [4], 70%; in assay [5], 103%.
Taken in the same sequence, the figures for `CCCC(C)NC(=O)CSc1nc2c([nH]c3ccccc32)c(=O)n1-c1ccccc1` (stereo not given) were 6%, 17%, 13%, 55% and 12%.
As for `O=C(CSc1nc2c([nH]c3ccccc32)c(=O)n1-c1ccccc1)Nc1ccccc1F`, the Activity in assay [1] is 61%; in assay [2], 43%; in assay [3] it was 71%; in assay [4] it was 54%; in assay [5], 36%.
With `O=C(CSc1nc2c3ccccc3nc-2c(O)n1-c1ccccc1)NCC1CCCO1` (stereo not given), the Activity in assay [1] was 8%; in assay [2], 21%; in assay [3] it was 13%; in assay [4], 54%; in assay [5], < 23%.
